Test results taken from ChEMBL document CHEMBL1157401, “Anticancer activity of isoobtusilactone A from Cinnamomum kotoense: involvement of apoptosis, cell-cycle dysregulation, mitochondria regulation, and reactive oxygen species” (J Nat Prod, 2008).
The source made the active and inactive calls. No cut-off for these calls is given here.

Legend:
A549 [1] = assay: Cell cycle arrest in human A549 cells assessed as accumulation at S phase at 100 uM after 24 hrs; type: functional
Summary of the method: (§1)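 Flow cytometry of cell cycle: A549 (5 × 10^5 per 60 mm dish) treated next day with 50 or 100 µM for 24, 48 or 72 h. Adherent and floating cells pooled, fixed in PBS-MeOH 1:2 at 4 °C for at least 18 h, then stained 30 min in the dark with PI 50 µg/mL plus RNase A 50 µg/mL. Sub-G1 taken as the subdiploid fraction; at least three runs.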

A549 [2] = assay: Cell cycle arrest in human A549 cells assessed as accumulation at subG1 phase at 100 uM after 48 hrs; type: functional; summary of the method: as §1
A549 [3] = assay: Cell cycle arrest in human A549 cells assessed as accumulation at subG1 phase at 100 uM after 72 hrs; type: functional; summary of the method: as §1
A549 [4] = assay: Cytotoxicity against human A549 cells after 48 hrs by MTT assay; type: functional, cell-based; details: A549, 48 h
A549 [5] = assay: Induction of apoptosis in human A549 cells assessed as PARP cleavage at 100 uM; type: functional, cell-based
A549 [6] = assay: Induction of apoptosis in human A549 cells assessed as DNA fragmentation after 24 hrs; type: functional, cell-based
Summary of the method: (§2)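 Apoptosis by cytoplasmic mono- and oligonucleosomes (nucleosome ELISA): A549 cells given 1, 10 or 100 µM for 6, 12, 18 or 24 h and lysed, then lysate assayed photometrically. Expressed relative to control; three experiments, mean ± SE, ANOVA with Dunnett's test.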

A549 [7] = assay: Antioxidant activity in human A549 cells assessed as N-acetyl-l-cysteine-induced production of H2O2; type: functional, cell-based
Summary of the method: (§3)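 Intracellular ROS (H2O2/peroxide) by DCF fluorescence: A549 cells at 80% confluence exposed to 100 µM for 30 min, then 10 µM DCFH-DA 30 min in the dark, trypsinized and resuspended in PBS. Read by flow cytometry, ex 488 / em 525-550 nm. For scavenger tests, NAC (10 mM) or other agents given 30 min before compound.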

A549 [8] = assay: Induction of apoptosis in human A549 cells assessed as apoptotic nucleosome at 1 uM after 6 hrs; type: functional; summary of the method: as §2
A549 [9] = assay: Cell cycle arrest in human A549 cells assessed as accumulation at G2/M phase at 50 uM after 72 hrs; type: functional; summary of the method: as §1
A549 [10] = assay: Cell cycle arrest in human A549 cells assessed as accumulation at S phase at 50 uM after 24 hrs; type: functional; summary of the method: as §1
A549 [11] = assay: Reversal of antiproliferative activity against human A549 cells in presence of N-acetyl-l-cysteine; type: functional, cell-based
Summary of the method: (§4)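 ROS-dependence of growth inhibition: A549 cells pretreated with NAC (10 mM) or L-NAME (100 µM) for 2 h, then 100 µM compound for 24 h. Proliferation read by MTT assay at OD 570 nm.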

A549 [12] = assay: Cell cycle arrest in human A549 cells assessed as accumulation at subG1 phase at 100 uM after 24 hrs; type: functional; summary of the method: as §1
A549 [13] = assay: Cytotoxicity against human A549 cells after 48 hrs by TB dye exclusion assay; type: functional, cell-based; details: A549, 48 h
A549 [14] = assay: Cell cycle arrest in human A549 cells assessed as accumulation at G1 phase at 50 uM after 24 hrs; type: functional; summary of the method: as §1
A549 [15] = assay: Cell cycle arrest in human A549 cells assessed as accumulation at G2/M phase at 100 uM after 48 hrs; type: functional; summary of the method: as §1
A549 [16] = assay: Induction of p27kip1 level in human A549 cells at 100 uM after 18 hrs by ELISA; type: functional, cell-based
Summary of the method: (§5)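 p53, p21/WAF1 and p27kip1 in A549 lysates by sandwich ELISA after 1, 10 or 100 µM for 6-24 h. Lysate incubated 2 h for p53 and p27kip1, 1 h for p21, at room temperature. HRP-streptavidin and TMB used, absorbance read at 450 nm, values from standard curves. Three experiments, mean ± SE.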

A549 [17] = assay: Cell cycle arrest in human A549 cells assessed as accumulation at G2/M phase at 100 uM after 72 hrs; type: functional; summary of the method: as §1
A549 [18] = assay: Reversal of antiproliferative activity against human A549 cells in presence of nitro-L-arginine methyl ester; type: functional, cell-based; summary of the method: as §4
A549 [19] = assay: Cell cycle arrest in human A549 cells assessed as accumulation at subG1 phase at 50 uM after 72 hrs; type: functional; summary of the method: as §1
A549 [20] = assay: Cell cycle arrest in human A549 cells assessed as accumulation at G2/M phase at 50 uM after 24 hrs; type: functional; summary of the method: as §1
A549 [21] = assay: Cell cycle arrest in human A549 cells assessed as accumulation at G1 phase at 100 uM after 24 hrs; type: functional; summary of the method: as §1
A549 [22] = assay: Cell cycle arrest in human A549 cells assessed as accumulation at G1 phase at 100 uM after 72 hrs; type: functional; summary of the method: as §1
A549 [23] = assay: Increase in Bax level in human A549 cells after 6 hrs by ELISA; type: functional, cell-based
Summary of the method: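 Bax and Bcl-2 in A549 lysates by sandwich ELISA after 1, 10 or 100 µM for 6-24 h. Lysate incubated 1 h at room temperature, HRP-streptavidin and TMB used, absorbance read at 450 nm. Levels interpolated from protein standard curves and compared with vehicle; three experiments, mean ± SE, ANOVA with Dunnett's test.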

A549 [24] = assay: Decrease in mitochondrial potential in human A549 cells assessed as decrease in fluorescent intensity of rhodamine 123 staining; type: functional, cell-based
Summary of the method: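 Mitochondrial membrane potential: A549 cells with or without 100 µM for 6, 12, 18 or 24 h, then moved to serum-free medium containing 10 µM rhodamine 123 for 15 min at 37 °C. Cells collected and fluorescence read within 15 min, ex 490 / em 515 nm.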

A549 [25] = assay: Cell cycle arrest in human A549 cells assessed as accumulation at subG1 phase at 50 uM after 48 hrs; type: functional; summary of the method: as §1
A549 [26] = assay: Antioxidant activity in human A549 cells assessed as increase in dichlorofluorescein florescence intensity after 30 mins relative to untreated cells; type: functional, cell-based; summary of the method: as §3
A549 [27] = assay: Induction of p21/WAF1 protein level in human A549 cells at 100 uM after 18 hrs by ELISA; type: functional, cell-based; summary of the method: as §5

C=C1OC(=O)/C(=C/CCCCCCCCCCCCC)[C@@H]1O [ISOOBTUSILACTONE A]
Activity (A549 [1]): 38.95% | Activity (A549 [2]): 47.64% | Activity (A549 [3]): 60.25% | IC50 (A549 [4]): 1950 nM | Activity (A549 [5]): Active | Activity (A549 [6]): Active | Activity (A549 [7]): Active | Activity (A549 [8]): 3.5 | Activity (A549 [9]): 13.64% | Activity (A549 [10]): 30.81% | Activity (A549 [11]): inactive | Activity (A549 [12]): 25.63% | IC50 (A549 [13]): 891 nM | Activity (A549 [14]): 51.93% | Activity (A549 [15]): 15.59% | Activity (A549 [16]): Active | Activity (A549 [17]): 42.03% | Activity (A549 [18]): Active | Activity (A549 [19]): 54.08% | Activity (A549 [20]): 17.26% | Activity (A549 [21]): 42.88% | Activity (A549 [22]): 41.73% | Activity (A549 [23]): Active | Activity (A549 [24]): Active | Activity (A549 [25]): 36.73% | Activity (A549 [26]): Active | Activity (A549 [27]): Active
